What was measured:
[1] = organism: Homo sapiens; assay: Bronchorelaxing effect in leukotriene D4-contracted human lung small airways model assessed as remaining contraction at 10 uM relative to control; type: functional
In short: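 Human small airways (0.5–1.5 mm diameter) from lobectomy tissue, stretched to 1.2 mN and accepted when two control LTD4 contractions differed by under 10%. Test substance at 10 µM was present for one whole cycle: 1 h LTD4-free PSS, then 30 min with 10 nM LTD4. The contraction was compared with the preceding one and given as % remaining, mean ± SEM. Paired preparations per chamber were averaged.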

[2] = organism: Homo sapiens; assay: Bronchorelaxing effect in leukotriene D4-contracted small human lung small airways model assessed as remaining contraction at 1 uM after 3 hrs relative to control
[3] = organism: Homo sapiens; assay: Bronchorelaxing effect in leukotriene D4-contracted small human lung small airways model assessed as remaining contraction at 1 uM after 4.5 hrs relative to control
[4] = organism: Homo sapiens; assay: Bronchorelaxing effect in leukotriene D4-contracted small human lung small airways model assessed as remaining contraction at 1 uM after 1.5 hrs relative to control
[5] = organism: Homo sapiens; assay: Bronchorelaxing effect in leukotriene D4-contracted small human lung small airways model assessed as remaining contraction at 1 uM after 6 hrs relative to control

Row | Compound | Activity [1] | also measured
1 | Oc1c(O)c(Cl)c2c(c1Cl)CCN(C(=S)NCCc1ccncc1)C2 | 33% | –
2 | CCCCCCCCNC(=S)N1CCCc2cc(O)c(O)cc2C1 | 69% | –
3 | Oc1c(O)c(Cl)c2c(c1Cl)CCN(C(=S)NCCc1ccc(F)cc1)C2 | 6% | –
4 | CCCCCCCCNC(=S)N1CCc2c(Cl)c(O)c(O)c(Cl)c2C1 | 69% | –
5 | Oc1ccc(CCNC(=S)N2CCc3c(Cl)c(O)c(O)c(Cl)c3C2)cc1 | 22% | –
6 | Oc1cc2c(cc1O)CN(C(=S)NCCc1ccc(Br)cc1)CCC2 | 67% | –
7 | Oc1cc2c(cc1O)CN(C(=S)NCCc1ccccc1)CCC2 | 71% | –
8 | Oc1c(O)c(Cl)c2c(c1Cl)CCN(C(=S)NCc1ccc(Cl)cc1)C2 | 19% | –
9 | Oc1c(O)c(Cl)c2c(c1Cl)CCN(C(=S)NCCc1cccc(Cl)c1)C2 | 27% | –
10 | Oc1c(O)c(Cl)c2c(c1Cl)CCN(C(=S)NCCc1ccccc1)C2 | 8% | –
11 | Oc1c(O)c(Cl)c2c(c1Cl)CCN(C(=S)NCCc1ccccc1Cl)C2 | 10% | –
12 | Oc1cc2c(cc1O)CN(C(=S)NCCc1ccccc1Cl)CCC2 | 56% | –
13 | CC(C)(C)c1ccc(CCNC(=S)N2CCc3c(Cl)c(O)c(O)c(Cl)c3C2)cc1 | 69% | –
14 | Oc1c(O)c(Cl)c2c(c1Cl)CCN(C(=S)NCCCc1ccccc1)C2 | 11% | –
15 | O=C(CCCc1ccc(Cl)cc1)N1CCc2cc(O)c(O)cc2C1 | 47% | –
16 | O=C(CCCc1ccc(Cl)cc1)N1CCCc2cc(O)c(O)cc2C1 | 54% | –

Row | Compound | Activity [1] | also measured
17 | Oc1cc2c(cc1O)CN(C(=S)NCCc1cccc(Cl)c1)CCC2 | 76% | –
18 | Oc1c(O)c(Cl)c2c(c1Cl)CCN(C(=S)NCCc1ccc(Cl)cc1)C2 | 14% | Activity [2]: 57%; Activity [3]: 44%; Activity [4]: 79%; Activity [5]: 32%
19 | CC(C)(C)c1ccc(CCNC(=S)N2CCCc3cc(O)c(O)cc3C2)cc1 | 80% | –
20 | O=C(NCCc1ccc(Cl)cc1)N1CCc2cc(O)c(O)cc2C1 | 69% | –
21 | O=C(NCCc1ccc(Cl)cc1)c1ccc2cc(O)ccc2c1 | 90% | –
22 | Oc1cc2c(cc1O)CN(C(=S)NCCc1ccc(F)cc1)CCC2 | 68% | –
23 | Oc1c(O)c(Cl)c2c(c1Cl)CCN(C(=S)NCCc1cccnc1)C2 | 30% | –
24 | O=C(NCCc1ccc(Cl)cc1)C1CCc2cc(O)ccc2C1 (centres undefined) | 78% | –
25 | Oc1c(O)c(Cl)c2c(c1Cl)CCN(C(=S)NCCc1ccc(Br)cc1)C2 | 17% | –
26 | O=C(CCCc1ccc(Cl)cc1)N1CCc2c(Cl)c(O)c(O)c(Cl)c2C1 | 16% | Activity [2]: 65%; Activity [3]: 55%; Activity [4]: 80%; Activity [5]: 45%
27 | O=C(NCCc1ccc(Cl)cc1)N1CCc2c(Cl)c(O)c(O)c(Cl)c2C1 | 16% | Activity [2]: 81%; Activity [3]: 78%; Activity [4]: 91%; Activity [5]: 71%
28 | O=C(NCCc1ccc(Cl)cc1)N1CCCc2cc(O)c(O)cc2C1 | 73% | –
29 | Oc1cc2c(cc1O)CN(C(=S)NCc1ccc(Cl)cc1)CCC2 | 70% | –
30 | Oc1c(O)c(Cl)c2c(c1Cl)CCN(C(=S)NCc1ccccc1)C2 | 10% | –
31 | Oc1cc2c(cc1O)CN(C(=S)NCCCc1ccccc1)CCC2 | 84% | –
32 | Oc1c(O)c(Cl)c2c(c1Cl)CCN(C(=S)NCCc1ccccn1)C2 | 26% | –

Reference: ChEMBL document CHEMBL1142273, “SAR studies of capsazepinoid bronchodilators 3: The thiourea part (coupling region) and the 2-(4-chlorophenyl)ethyl moiety (C-region)” (Bioorg Med Chem, 2008)
